Here are results for 29 compounds from BindingDB's records for doi:10.1021/jm00031a021 (Tap Pharmaceuticals, 1994).

pKi: −log10 of the molar value. Where a SMILES comes first, the peptide text is derived from it. [ ]: non-standard residue; d: D form. The star is where a group is joined. Propanoyl(3-(4-Cl-Ph)) = O=C(CCc1ccc(Cl)cc1)*; dPhe(4-Cl) = N[C@H](Cc1ccc(Cl)cc1)C(=O)O; d2Nal = N[C@H](Cc1ccc2ccccc2c1)C(=O)O; Lys(iPr) = CC(C)NCCCC[C@H](N)C(=O)O; NMeY = CN[C@@H](Cc1ccc(O)cc1)C(=O)O; d3Pal = N[C@H](Cc1cccnc1)C(=O)O; pGlu = O=C1CC[C@@H](C(=O)O)N1; Nicotinoyl = O=C(c1cccnc1)*; X1 = O=C(Cc1ccc(O)cc1)*

What is called pKi is the Ki on a negative log10 scale, so that one unit is a factor of ten. Low values mean a high Ki, high ones a low Ki.

This assay concerns the target T1, Gonadotropin-releasing hormone receptor (Rattus norvegicus, UniProt P30969).
T1 sequence (P30969 whole entry): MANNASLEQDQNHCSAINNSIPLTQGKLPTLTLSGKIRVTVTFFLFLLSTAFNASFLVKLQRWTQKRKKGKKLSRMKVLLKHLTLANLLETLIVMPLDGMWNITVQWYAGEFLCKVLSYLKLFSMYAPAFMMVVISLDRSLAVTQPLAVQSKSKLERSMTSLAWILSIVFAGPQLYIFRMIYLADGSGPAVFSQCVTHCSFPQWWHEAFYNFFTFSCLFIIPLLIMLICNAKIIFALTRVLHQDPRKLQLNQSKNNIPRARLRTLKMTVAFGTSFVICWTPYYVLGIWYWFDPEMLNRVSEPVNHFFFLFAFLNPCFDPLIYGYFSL
In words: Inhibition of the in vitro binding of [125I]-labeled leuprolide to the rat pituitary luteinizing hormone releasing hormone (LHRH) receptor. An outline of the steps:
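Rat pituitary LHRH receptor binding with 125I-labeled leuprolide as radioligand. pKI is the negative log of the analogue concentration inhibiting 50% of tracer binding. Compounds tested as TFA salts.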
On to `CCNC(=O)[C@@H]1CCCN1C(=O)[C@H](CCCN=C(N)N)NC(=O)[C@H](CC(C)C)NC(=O)[C@@H](Cc1c[nH]c2ccccc12)NC(=O)[C@H](Cc1ccc(O)cc1)NC(=O)[C@H](CO)NC(=O)[C@@H](Cc1ccc(O)cc1)NC(=O)CCc1ccc(Cl)cc1` ({Propanoyl(3-(4-Cl-Ph))}-[dY]SY[dW]LRP-NHEt), for which the pKi is 10.74.
`CCNC(=O)[C@@H]1CCCN1C(=O)[C@H](CCCN=C(N)N)NC(=O)[C@H](CC(C)C)NC(=O)[C@@H](Cc1c[nH]c2ccccc12)NC(=O)[C@H](Cc1ccc(O)cc1)NC(=O)[C@H](CO)NC(=O)[C@H](Cc1c[nH]c2ccccc12)NC(=O)Cc1ccc(O)cc1` (X1-WSY[dW]LRP-NHEt) showed a pKi of 9.09.
The compound `CCNC(=O)[C@@H]1CCCN1C(=O)[C@H](CCCN=C(N)N)NC(=O)[C@H](CC(C)C)NC(=O)[C@@H](Cc1c[nH]c2ccccc12)NC(=O)[C@H](Cc1ccc(O)cc1)NC(=O)[C@H](CO)NC(=O)[C@H](Cc1ccc(O)cc1)NC(=O)CCc1ccc(Cl)cc1` ({Propanoyl(3-(4-Cl-Ph))}-YSY[dW]LRP-NHEt) gave a negative logarithm of the Ki (pKi) of 10.12. This pKi is 1.03 log units higher than that of the compound before.
With `CCNC(=O)[C@H]1CCCN1C(=O)[C@H](CCCCNC(C)C)NC(=O)[C@H](CC(C)C)NC(=O)[C@@H](CCCCNC(=O)c1cccnc1)NC(=O)[C@H](Cc1ccc(O)cc1)N(C)C(=O)[C@H](CO)NC(=O)[C@H](Cc1cccc2ccccc12)NC(=O)CCc1ccc(F)cc1`, the negative logarithm of the Ki (pKi) is 11.70.
On to `CCNC(=O)[C@H]1CCCN1C(=O)[C@H](CCCN=C(N)N)NC(=O)[C@H](CC(C)C)NC(=O)[C@@H](CCCCNC(=O)c1cccnc1)NC(=O)[C@H](Cc1ccc(O)cc1)N(C)C(=O)[C@H](CO)NC(=O)[C@H](Cc1c[nH]c2ccccc12)NC(=O)CCc1ccc(F)cc1`, for which the pKi is 10.77. Compared with the last compound, the pKi is 0.93 log units lower.
`CCNC(=O)[C@H]1CCCN1C(=O)[C@H](CCCN=C(N)N)NC(=O)[C@H](CC(C)C)NC(=O)[C@@H](Cc1ccc(O)cc1)NC(=O)[C@@H](Cc1ccc(O)cc1)NC(=O)[C@H](CO)NC(=O)[C@@H](Cc1c[nH]c2ccccc12)NC(=O)CCc1ccc(F)cc1`: the negative-log Ki (pKi) was 11.00. This pKi is 0.23 log units higher than that of the compound before.
`CCNC(=O)[C@H]1CCCN1C(=O)[C@H](CCCN=C(N)N)NC(=O)[C@H](CC(C)C)NC(=O)[C@@H](Cc1c[nH]c2ccccc12)NC(=O)[C@H](Cc1ccc(O)cc1)NC(=O)[C@H](CO)NC(=O)[C@H](Cc1cccc2ccccc12)NC(=O)CCc1ccc(F)cc1`: the negative logarithm of the Ki (pKi) is 10.77.
Consider `CCNC(=O)[C@H]1CCCN1C(=O)[C@H](CCCN=C(N)N)NC(=O)[C@H](CC(C)C)NC(=O)[C@@H](Cc1c[nH]c2ccccc12)NC(=O)[C@H](Cc1ccc(O)cc1)N(C)C(=O)[C@H](CO)NC(=O)[C@H](Cc1c[nH]c2ccccc12)NC(=O)CCc1ccc(F)cc1`, for which the negative-log Ki (pKi) is 10.48.
The compound `CCNC(=O)[C@H]1CCCN1C(=O)[C@H](CCCN=C(N)N)NC(=O)[C@H](CC(C)C)NC(=O)[C@@H](CCCCNC(=O)c1cccnc1)NC(=O)[C@H](Cc1ccc(O)cc1)NC(=O)[C@H](CO)NC(=O)C(Cc1c[nH]c2ccccc12)NC(=O)CCc1ccc(F)cc1` (some centres undefined) gave a pKi of 9.46. Against the preceding compound, the pKi is 1.02 log units lower.
For `CCNC(=O)[C@H]1CCCN1C(=O)[C@H](CCCN=C(N)N)NC(=O)[C@H](CC(C)C)NC(=O)[C@@H](Cc1c[nH]c2ccccc12)NC(=O)[C@H](Cc1ccc(O)cc1)NC(=O)[C@H](CO)N(C)C(=O)[C@H](Cc1c[nH]c2ccccc12)NC(=O)CCc1ccc(F)cc1` the value was 9.87.
Compound `CCNC(=O)[C@H]1CCCN1C(=O)[C@H](CCCN=C(N)N)NC(=O)[C@H](CC(C)C)NC(=O)[C@@H](Cc1c[nH]c2ccccc12)NC(=O)[C@H](Cc1ccc(O)cc1)NC(=O)[C@H](CO)NC(=O)[C@H](Cc1c[nH]c2ccccc12)NC(=O)CCc1ccc(Cl)cc1` showed a pKi of 10.12.
For `CCNC(=O)[C@@H]1CCCN1C(=O)[C@H](CCCN=C(N)N)NC(=O)[C@H](CC(C)C)NC(=O)[C@@H](Cc1c[nH]c2ccccc12)NC(=O)[C@H](Cc1ccc(O)cc1)NC(=O)[C@H](CO)NC(=O)[C@H](Cc1c[nH]c2ccccc12)NC(=O)Cc1ccc(C(F)(F)F)cc1` the value was 9.19.
As for `CCNC(=O)[C@@H]1CCCN1C(=O)[C@H](CCCN=C(N)N)NC(=O)[C@H](CC(C)C)NC(=O)[C@@H](Cc1c[nH]c2ccccc12)NC(=O)[C@H](Cc1ccc(O)cc1)NC(=O)[C@H](CO)NC(=O)[C@H](Cc1c[nH]c2ccccc12)NC(=O)[C@H](Cc1ccccc1)NC(=O)[C@@H]1CCC(=O)N1` ([pGlu]FWSY[dW]LRP-NHEt), the pKi is 10.60. This pKi is 1.41 log units higher than that of the compound before.
In turn, `CCNC(=O)[C@@H]1CCCN1C(=O)[C@H](CCCN=C(N)N)NC(=O)[C@H](CC(C)C)NC(=O)[C@@H](Cc1c[nH]c2ccccc12)NC(=O)[C@H](Cc1ccc(O)cc1)NC(=O)[C@H](CO)NC(=O)[C@H](Cc1c[nH]c2ccccc12)NC(=O)CCc1ccc(F)c(F)c1` had a pKi of 10.28.
`CCNC(=O)[C@H]1CCCN1C(=O)[C@H](CCCN=C(N)N)NC(=O)[C@H](CC(C)C)NC(=O)[C@@H](Cc1c[nH]c2ccccc12)NC(=O)[C@H](Cc1ccc(O)cc1)NC(=O)[C@H](CO)NC(=O)[C@@H]1CCCN1C(=O)CCc1ccc(F)cc1` had a negative-log Ki (pKi) of 10.92.
For the compound `CCNC(=O)[C@H]1CCCN1C(=O)[C@H](CCCN=C(N)N)NC(=O)[C@H](CC(C)C)NC(=O)[C@@H](Cc1c[nH]c2ccccc12)NC(=O)[C@H](Cc1ccc(O)cc1)NC(=O)[C@@H]1CC(O)CN1C(=O)[C@H](Cc1c[nH]c2ccccc12)NC(=O)CCc1ccc(F)cc1` (some centres undefined), the pKi is 8.89.
In turn, `CCNC(=O)[C@H]1CCCN1C(=O)[C@H](CCCN=C(N)N)NC(=O)[C@H](CC(C)C)NC(=O)[C@@H](Cc1ccc(Cl)cc1)NC(=O)[C@H](Cc1ccc(O)cc1)NC(=O)[C@H](CO)NC(=O)[C@H](Cc1c[nH]c2ccccc12)NC(=O)CCc1ccc(F)cc1` showed a negative logarithm of the Ki (pKi) of 10.74.
On to `CC(C)C[C@H](NC(=O)[C@@H](CCCCNC(=O)c1cccnc1)NC(=O)[C@H](Cc1ccc(O)cc1)N(C)C(=O)[C@H](CO)NC(=O)[C@H](Cc1cccc2ccccc12)NC(=O)CCc1ccc(F)cc1)C(=O)N[C@@H](CCCCNC(C)C)C(=O)N1CCC[C@@H]1C(N)=O`, for which the pKi was 10.80. This pKi and that of the compound before are within 0.2 log units of each other.
As for `CCNC(=O)[C@H]1CCCN1C(=O)[C@H](CCCN=C(N)N)NC(=O)[C@H](CC(C)C)NC(=O)[C@@H](CCCCNC(=O)c1cccnc1)NC(=O)[C@H](Cc1ccc(O)cc1)N(C)C(=O)[C@H](CO)NC(=O)[C@H](Cc1c[nH]c2ccccc12)NC(=O)CCc1ccc(Cl)cc1`, the negative logarithm of the Ki (pKi) was 10.70.
For the compound `CCNC(=O)[C@@H]1CCCN1C(=O)[C@H](CCCN=C(N)N)NC(=O)[C@H](CC(C)C)NC(=O)[C@@H](Cc1c[nH]c2ccccc12)NC(=O)[C@H](Cc1ccc(O)cc1)NC(=O)[C@H](CO)NC(=O)[C@H](Cc1c[nH]c2ccccc12)NC(=O)CCc1ccc(F)cc1F`, the negative-log Ki (pKi) was 10.40. This pKi lies 0.30 log units lower than the previous one.
`CCNC(=O)[C@H]1CCCN1C(=O)[C@H](CCCN=C(N)N)NC(=O)[C@H](CC(C)C)NC(=O)[C@@H](Cc1ccc(O)cc1)NC(=O)[C@@H](Cc1ccc(O)cc1)NC(=O)[C@H](CO)NC(=O)[C@H](Cc1c[nH]c2ccccc12)NC(=O)CCc1ccc(F)cc1` gave a negative logarithm of the Ki (pKi) of 10.42.
As to `CCNC(=O)[C@@H]1CCCN1C(=O)[C@H](CCCN=C(N)N)NC(=O)[C@H](CC(C)C)NC(=O)[C@@H](Cc1c[nH]c2ccccc12)NC(=O)[C@H](Cc1ccc(O)cc1)NC(=O)[C@H](CO)NC(=O)[C@H](Cc1c[nH]c2ccccc12)NC(=O)c1cc2cc(F)ccc2[nH]1`, the pKi was 7.91.
`CCNC(=O)[C@H]1CCCN1C(=O)[C@H](CCCN=C(N)N)NC(=O)[C@H](CC(C)C)NC(=O)[C@@H](Cc1c[nH]c2ccccc12)NC(=O)[C@H](Cc1ccc(O)cc1)NC(=O)[C@@H]1CCCN1C(=O)[C@H](Cc1c[nH]c2ccccc12)NC(=O)CCc1ccc(F)cc1` had a negative logarithm of the Ki (pKi) of 9.08.
`CC(=O)N[C@H](Cc1ccc2ccccc2c1)C(=O)N[C@H](Cc1ccc(Cl)cc1)C(=O)N[C@H](Cc1cccnc1)C(=O)N[C@@H](CO)C(=O)N(C)[C@@H](Cc1ccc(O)cc1)C(=O)N[C@H](CCCCNC(=O)c1cccnc1)C(=O)N[C@@H](CC(C)C)C(=O)N[C@@H](CCCCNC(C)C)C(=O)N1CCC[C@H]1C(=O)N[C@H](C)C(N)=O` (Ac-[d2Nal][dPhe(4-Cl)][d3Pal]S[NMeY][dK](Nicotinoyl)L[Lys(iPr)]P[dA]-NH2) gave a pKi of 10.49.
In the case of `CCNC(=O)[C@H]1CCCN1C(=O)[C@H](CCCN=C(N)N)NC(=O)[C@H](CC(C)C)NC(=O)[C@@H](CCCCNC(=O)c1cccnc1)NC(=O)[C@H](Cc1ccc(O)cc1)N(C)C(=O)[C@H](CO)NC(=O)[C@H](Cc1c[nH]c2ccccc12)NC(=O)CCc1cccc(F)c1`, the negative-log Ki (pKi) was 10.59.
Compound `CC(C)C[C@H](NC(=O)[C@@H](CCCCNC(=O)c1cccnc1)NC(=O)[C@H](Cc1ccc(O)cc1)N(C)C(=O)[C@H](CO)NC(=O)[C@H](Cc1cccc2ccccc12)NC(=O)CCc1ccc(F)cc1)C(=O)N[C@@H](CCCCNC(C)C)C(=O)N1CCC[C@@H]1C(=O)O` gave a negative logarithm of the Ki (pKi) of 9.27.
Turning to `CCNC(=O)[C@@H]1CCCN1C(=O)[C@H](CCCN=C(N)N)NC(=O)[C@H](CC(C)C)NC(=O)[C@@H](Cc1c[nH]c2ccccc12)NC(=O)[C@H](Cc1ccc(O)cc1)NC(=O)[C@H](CO)NC(=O)[C@H](Cc1c[nH]c2ccccc12)NC(=O)CCc1ccc(C(F)(F)F)cc1`, the pKi was 9.56.
`CCNC(=O)[C@H]1CCCN1C(=O)[C@H](CCCN=C(N)N)NC(=O)[C@H](CC(C)C)NC(=O)[C@@H](Cc1c[nH]c2ccccc12)NC(=O)[C@H](Cc1ccc(O)cc1)NC(=O)[C@H](CO)NC(=O)[C@H](Cc1c[nH]c2ccccc12)NC(=O)[C@@H](N)Cc1ccccc1`: the negative logarithm of the Ki (pKi) is 7.08. Compared with the last compound, the pKi is 2.48 log units lower.
The compound `CCNC(=O)[C@@H]1CCCN1C(=O)[C@H](CCCN=C(N)N)NC(=O)[C@H](CC(C)C)NC(=O)[C@@H](Cc1c[nH]c2ccccc12)NC(=O)[C@H](Cc1ccc(O)cc1)NC(=O)[C@H](CO)NC(=O)[C@H](Cc1c[nH]c2ccccc12)NC(=O)c1cc2ccccc2[nH]1` showed a pKi of 7.77.
